Experimental findings from ChEMBL document CHEMBL5338794, “Optimization of Orally Bioavailable Antileishmanial 2,4,5-Trisubstituted Benzamides” (J Med Chem, 2023) are described below.

The nature of series [1]: Kinetic aqueous solubility of the compound in PBS at pH 7.4 incubated for 18 hrs by LC-MS analysis. Type of series: physicochemical. Particulars: read-out: Kinetic_solubility.
For series [2], the system named is Leishmania mexicana. Description: Antileishmanial activity against renilla luciferase-expressing Leishmania mexicana promastigotes infected in mouse J774.A1 cells assessed as inhibition of intracellular amastigotes growth incubated for 96 hrs by Renilla luciferase assay. The format is functional, organism-based. As to conditions: J774.A1, 96 h.
Series [3] can be described thus: Metabolic stability in CD-1 mouse liver microsomes assessed as half life at 1 uM and measured upto 60 mins in presence of NADPH regenerating system by LC-MS/MS analysis. Type of series: ADME, Microsome. As to conditions: 1 h. The gist of the method: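 Half-life and intrinsic clearance determined by incubation with mouse liver microsomes.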
For orientation: Microsomes from liver hold many membrane-bound enzymes, among them those of drug oxidation.

A further series has as its system BJ. Kind of series: Cytotoxicity against human BJ cells assessed as reduction in cell viability incubated for 72 hrs by Cell TiterGlo assay. Type of series: functional, cell-based. In general terms: In ATP-based viability assays light output follows the ATP content of the culture.
Series [4] can be described thus: Clearance in CD-1 mouse at 10 mg/kg,po and measured upto 24 hrs by LC-MS/MS analysis. Type of series: ADME, organism-based. Particulars: in vivo. The gist of the method: (§1)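 Single oral dose to mice at 10 mg/kg, in 20% PEG 400/80% (20% SBE-beta-CD in water). Plasma concentration–time profile used for t1/2, Cmax, Tmax, AUC, CL, apparent Vd and bioavailability (F).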

Series [5] can be described thus: Oral bioavailability in CD-1 mouse at 10 mg/kg and measured upto 24 hrs by LC-MS/MS analysis. The format is ADME, organism-based. Particulars: in vivo. In short, it runs like this: as §1
For series [6], the system named is Leishmania mexicana. Kind of series: Antileishmanial activity against Leishmania mexicana MNZY/BZ/62/M379 promastigotes infected in BALB/c mouse assessed as fold reduction in footpad lesion development by measuring lesion size at 50 mg/kg, po QD for 10 days administered at day 18 postinfection and measured at 5 weeks postinfection by caliper analysis. The format is functional. As to conditions: time 10 day. In short, it runs like this:
(§2)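 BALB/c mice, 5 per group, infected with L. mexicana by footpad injection. Vehicle or HCl salt of compound given by oral gavage at 50 mg/kg/day for 10 consecutive days from day 18 postinfection. Lesion size measured by caliper up to 5 weeks postinfection, reported as mean ± SD. Groups compared by Mann–Whitney.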

Series [7] can be described thus: Half life in CD-1 mouse at 3 mg/kg,iv and measured upto 24 hrs by LC-MS/MS analysis. The format is ADME, organism-based. Particulars: in vivo. The gist of the method:
(§3)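 Single intravenous dose to mice at 3 mg/kg. Plasma concentration–time profile used for t1/2, Cmax, AUC, clearance and steady-state volume of distribution.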

Series [8] in a line: AUC in CD-1 mouse at 3 mg/kg,iv and measured upto 24 hrs by LC-MS/MS analysis. The format is ADME, organism-based. Details: time < 24 hrs, dose 3 mg/kg, route iv. Particulars: in vivo. In short, it runs like this: as §3
The nature of series [9]: Clearance in CD-1 mouse at 3 mg/kg,iv and measured upto 24 hrs by LC-MS/MS analysis. The format is ADME, organism-based. As to conditions: in vivo. The gist of the method: as §3
The nature of series [10]: Cmax in CD-1 mouse at 10 mg/kg,po and measured upto 24 hrs by LC-MS/MS analysis. Type of series: ADME, organism-based. Details: dose 10 mg/kg, time < 24 hrs, route po. As to conditions: in vivo. The gist of the method: as §1
Series [11] concerns Leishmania mexicana. Kind of series: Antileishmanial activity against Leishmania mexicana MNZY/BZ/62/M379 promastigotes infected in BALB/c mouse assessed as footpad lesion development at 50 mg/kg, po QD for 10 days administered at day 18 postinfection and measured after 5 weeks postinfection by caliper analysis. As to conditions: time 10.0 day. Type of series: functional, organism-based. The gist of the method: as §2

The nature of series [12]: Cmax in CD-1 mouse at 3 mg/kg,iv and measured upto 24 hrs by LC-MS/MS analysis. As to conditions: in vivo. Details: dose 3 mg/kg, time < 24 hrs, route iv. The format is ADME, organism-based. In short, it runs like this: as §3
Series [13] in a line: Volume of distribution in CD-1 mouse at 3 mg/kg,iv and measured upto 24 hrs by LC-MS/MS analysis. As to conditions: in vivo. Type of series: ADME, organism-based. In short, it runs like this:
as §3

In series [14] the test system is Plasma. Description: Time during which plasma concentration exceeds EC50 for inhibition of proliferation of luciferase expressing Leishmania mexicana intracellular amastigotes cultured in mouse J774.A1 cells infected to CD-1 mouse at 10 mg/kg,po by LC-MS/MS analysis. Type of series: organism-based. Particulars: in vivo. The gist of the method: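 Time that plasma concentration stays above the intracellular-amastigote EC50, read from the plasma profile after a single oral dose at 10 mg/kg in 20% PEG 400/80% (20% SBE-beta-CD in water).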

The nature of series [15]: Tmax in CD-1 mouse at 10 mg/kg,po and measured upto 24 hrs by LC-MS/MS analysis. The format is ADME, organism-based. As to conditions: in vivo. The gist of the method: as §1
Series [16] can be described thus: Volume of distribution in CD-1 mouse at 10 mg/kg,po and measured upto 24 hrs by LC-MS/MS analysis. The format is ADME, organism-based. Particulars: in vivo. In short, it runs like this:
as §1

The subject of series [17] is Plasma. Description: Time during which plasma concentration exceeds EC50 for inhibition of proliferation of luciferase expressing Leishmania mexicana intracellular amastigotes cultured in mouse J774.A1 cells infected to CD-1 mouse at 3 mg/kg,iv by LC-MS/MS analysis. Type of series: organism-based. As to conditions: in vivo.
Series [18] can be described thus: AUC in CD-1 mouse at 10 mg/kg,po and measured upto 24 hrs by LC-MS/MS analysis. The format is ADME, organism-based. On the set-up: time < 24 hrs, dose 10 mg/kg, route po. As to conditions: in vivo. In short, it runs like this:
as §1

Series [19] can be described thus: Half life in CD-1 mouse at 10 mg/kg,po and measured upto 24 hrs by LC-MS/MS analysis. The format is ADME, organism-based. Particulars: in vivo. The gist of the method: as §1

In brackets after ≈: the same amount, converted by molar mass. Activity calls are given as the source filed them. The calls are words filed in the database; no cut-off is given here.

One may read the EC50 as the concentration giving half of the maximal effect. As for `Cc1ccc(-c2nc3ccccc3s2)cc1NC(=O)c1cc([N+](=O)[O-])c(F)cc1F`, the solubility kinetic at 18 h in series [1] was found to be 22 µM (≈ 9.36 µg/mL). For the same compound, the EC50 in the series with Leishmania mexicana [2] is 600 nM; with BJ, over 25000 nM. Besides, the t1/2 in series [3] was determined as 0.45 h.

On to `Cc1cc(Cl)c(Cl)cc1NC(=O)c1ccc(N2CCNCC2)c([N+](=O)[O-])c1`, for which the solubility kinetic at 18 h in [1] is 31 µM (≈ 12.7 µg/mL). Besides, the EC50 in the series on Leishmania mexicana [2] was determined as 800 nM; in the series with BJ, 24900 nM. Also, the t1/2 in series [3] was found to be 1.12 h.

For `O=C(Nc1cccc(-c2ncco2)c1)c1cc([N+](=O)[O-])c(F)cc1F`, the solubility kinetic at 18 h in [1] worked out at 9.4 µM (≈ 3.25 µg/mL). Besides, the EC50 stood at 700 nM in the series on Leishmania mexicana [2] and 1500 nM in the series with BJ. Besides, the t1/2 in series [3] is 0.01 h.

For the compound `Cc1cc(Cl)c(Cl)cc1NC(=O)c1cc([N+](=O)[O-])c(N2CCNCC2)cc1Cl`, the solubility kinetic at 18 h in series [1] is 5.3 µM (≈ 2.35 µg/mL). Also, the EC50 with Leishmania mexicana [2] turned out to be 100 nM; in the series on BJ it was 14200 nM. The t1/2 in series [3] was found to be 0.933 h.

For `Cc1cc(Cl)c(Cl)cc1NC(=O)c1ccc(N2CCNCC2)nc1`, the solubility kinetic at 18 h in series [1] turned out to be 188 µM (≈ 68.7 µg/mL). The results for the EC50 in the series on Leishmania mexicana [2] and with BJ were 900 nM and 24000 nM, respectively. Besides, the t1/2 in series [3] was 0.5 h.

Turning to `O=C(Nc1cncc(-c2nc3ccccc3s2)c1)c1cc([N+](=O)[O-])c(N2CCNCC2)cc1Cl`, the solubility kinetic at 18 h in series [1] stood at 6.3 µM (≈ 3.12 µg/mL). For the same compound, the values for the EC50 in the series on Leishmania mexicana [2] and with BJ were 600 nM and 15300 nM, respectively. The t1/2 in series [3] came to 2.17 h.

As usually defined, the CL/F is clearance divided by bioavailability, as obtained after extravascular dosing. The AUC is concentration integrated over time. Higher therefore signals more exposure. What is called Cmax is the maximum level reached in the sampled fluid or tissue. In general, Tmax refers to the time at which the peak concentration occurs. `O=C(Nc1ccc(Cl)c(Cl)c1)c1ccc(N2CCNCC2)c([N+](=O)[O-])c1`: the solubility kinetic at 18 h in series [1] was 46 µM (≈ 18.2 µg/mL). In series [4], this compound gave a CL/F of 53.5 mL/min/kg. Also, the F in series [5] was 80%. Moreover, in the series on Leishmania mexicana [6], the “fold change (FC)” value came out at 10. In addition, the EC50 in the series on Leishmania mexicana [2] was 700 nM; with BJ it was 15000 nM. The figures for the t1/2 in [7], in series [3] and in series [19] were 3.4 h, 1.92 h and 3.6 h, respectively. Also, the AUC in series [8] turned out to be 2.85 µM·h; in [18], 7.82 µM·h. The compound further yielded a CL in [9] of 42.8 mL/min/kg. For the same compound, the Cmax in series [10] is 1000 nM; in [12], 1950 nM. Also, the result in the series with Leishmania mexicana [11] was inactive. Also, the figures for the Vd in series [13] and in series [16] were 9.3 L/kg and 6.8 L/kg, respectively. Further, the entries for the “T>EC50” value with Plasma [14] and in the series with Plasma [17] were 5.5 h and 1.5 h, respectively. The Tmax in series [15] was determined as 2 h.

As to `Cc1ccc(-c2nc3ccccc3o2)cc1NC(=O)c1cc([N+](=O)[O-])c(N2CCNCC2)cc1Cl`, the solubility kinetic at 18 h in series [1] was 12.8 µM (≈ 6.3 µg/mL). For the same compound, the EC50 with Leishmania mexicana [2] worked out at 200 nM; in the series with BJ it was 19100 nM. Also, in series [3], the t1/2 worked out at 2 h.

As to `Cc1cc(Cl)c(Cl)cc1NC(=O)c1ccc(N2CCNCC2)c(C#N)c1`, the solubility kinetic at 18 h in series [1] worked out at 3.6 µM (≈ 1.4 µg/mL). The values for the EC50 in the series on Leishmania mexicana [2] and in the series with BJ were 900 nM and 13500 nM, respectively. Further, the t1/2 in [3] came out at 0.8 h.

For the compound `O=C(Nc1cncc(-c2nc3ccccc3o2)c1)c1ccc(N2CCNCC2)c([N+](=O)[O-])c1`, the solubility kinetic at 18 h in series [1] is 15 µM (≈ 6.67 µg/mL). In addition, the results for the EC50 in the series with Leishmania mexicana [2] and in the series on BJ were 500 nM and 20000 nM, respectively. Also, the t1/2 in series [3] came to 2.3 h.
